Hits are enriched below; roughly 2.3% of the tested compounds scored in any of these assays.
TRPC4 inh = inhibitors of mouse TRPC4 channel | Q9QUQ5 | HEK293 TRPC4beta/mu-opioid, DAMGO-evoked Fluo4 calcium flux; active compounds read low | B-score at 10 µM | 0.39% of 300,000 active;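 active = B-score over 3 SD under the library average, no early fluorescence shift, positive overall ratio signal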
Target sequence (Q9QUQ5 whole entry, looked up): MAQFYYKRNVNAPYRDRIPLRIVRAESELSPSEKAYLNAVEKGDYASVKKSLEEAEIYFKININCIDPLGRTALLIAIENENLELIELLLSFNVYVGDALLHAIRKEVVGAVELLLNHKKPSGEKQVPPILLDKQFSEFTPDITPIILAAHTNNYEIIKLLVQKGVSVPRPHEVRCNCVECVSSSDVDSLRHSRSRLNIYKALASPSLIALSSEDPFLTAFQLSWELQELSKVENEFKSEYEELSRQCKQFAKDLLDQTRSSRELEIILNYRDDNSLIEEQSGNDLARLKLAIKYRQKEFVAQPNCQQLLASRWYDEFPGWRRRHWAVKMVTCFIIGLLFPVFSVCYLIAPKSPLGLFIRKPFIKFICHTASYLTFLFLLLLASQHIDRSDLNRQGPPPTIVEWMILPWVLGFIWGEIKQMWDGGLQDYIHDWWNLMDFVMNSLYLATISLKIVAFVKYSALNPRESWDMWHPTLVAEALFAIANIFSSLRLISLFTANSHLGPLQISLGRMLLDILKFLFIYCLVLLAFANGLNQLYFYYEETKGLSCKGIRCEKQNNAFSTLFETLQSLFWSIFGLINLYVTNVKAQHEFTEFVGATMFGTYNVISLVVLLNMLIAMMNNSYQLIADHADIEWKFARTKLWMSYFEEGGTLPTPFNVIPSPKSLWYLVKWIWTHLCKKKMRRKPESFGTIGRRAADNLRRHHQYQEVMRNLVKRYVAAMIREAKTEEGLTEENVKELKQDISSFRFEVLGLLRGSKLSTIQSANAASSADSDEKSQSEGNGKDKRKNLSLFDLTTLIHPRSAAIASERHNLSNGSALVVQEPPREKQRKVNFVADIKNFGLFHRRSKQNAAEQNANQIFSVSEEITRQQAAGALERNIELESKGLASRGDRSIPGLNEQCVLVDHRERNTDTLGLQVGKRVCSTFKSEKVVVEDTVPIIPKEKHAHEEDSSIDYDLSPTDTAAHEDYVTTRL
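Assay system: Stable TRPC4beta/mu-opioid receptor HEK293 cells | Reagent: DAMGO in two steps, submaximal then maximal | Compound dosing: Single concentration per test compound | Signal: Fluo4 Ca2+ flux fluorescence | Evaluation: Per-well B score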
TRPC4 potent = allosterically enhances the mouse TRPC4 cation channel; Q9QUQ5; HEK293 TRPC4beta/mu-opioid, DAMGO EC20, Fluo-4 Ca2+ flux; active compounds read high; 0.42% of 310,000 active; B-score at 10 µM;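 active = B-score of calcium response area above 5 SD of library B-scores, with initial fluorescence ratio within 5 SD of library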;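 note: B-score of integrated fluorescence ratio over time as area under calcium response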
TRPC4 agonist = opens the mouse TRPC4 cation channel. Q9QUQ5. HEK293 TRPC4beta/mu-opioid, Fluo4 calcium fluorescence; active compounds read high. B-score at 10 µM. 0.49% of 310,000 active;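 active = B-score above 5 SD of library B-scores, and initial fluorescence ratio not above library mean plus 5 SD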;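 note: positive B-score marks a calcium rise read as TRPC4 activation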
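Material: HEK293 stable line with TRPC4beta plus mu-opioid receptor; technique: Fluo4 calcium-sensitive dye fluorescence, kinetic, 1 Hz baseline; timing: Fluo4 dye loading 45 min at room temperature, 110 s recording; controls: assay buffer as low control, maximal DAMGO as high control; read-out: integrated baseline-normalised fluorescence ratio, converted to per-well B score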
TRPC6 inhibitor = mouse TRPC6 channel inhibition | Q61143 | HEK293-TRPC6, membrane potential dye, ACh-evoked depolarization; active compounds read low | B-score at 10 µM | 1.1% of 310,000 active | AID 2553;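 active = B-score under library mean minus 3 SD, initial fluorescence not abnormally high, positive integrated signal ratio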;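 note: B-score derived from integrated fluorescence ratio over the kinetic read; more negative B-score means stronger inhibition of depolarization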
TRPC6 act = activates the mouse TRPC6 cation channel | B-score at 10 µM | 0.13% of 310,000 active | HEK293-TRPC6 membrane potential dye fluorescence; active compounds read high | Q61143;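 active = B-score of the integrated fluorescence ratio above library mean plus 3 SD, and starting fluorescence ratio within library mean plus 5 SD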;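 note: higher score means more depolarization so channel activation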
Numbers without * were called inactive; i = inactive.

SMILES	TRPC4 inh	TRPC4 potent	TRPC4 agonist	TRPC6 inhibitor	TRPC6 act
Cc1cccc(-n2ncc3c(N4CCC5(CC4)OCCO5)ncnc32)c1	i	i	i	i	i
CCc1ccc(NC(=O)N(CCCN2CCOCC2)Cc2cccs2)cc1	i	i	51*	i	i
COc1ccccc1N1CCN(C2CCCN(C(=O)c3oc(C)cc3C)C2)CC1 (stereo unspecified)	i	i	54*	i	i
Cc1nnc(CN(C)C(=O)c2cc(COc3ccc(F)cc3Cl)on2)o1	i	i	i	i	i
CN(C)/C=C1\C(=O)N(c2ccc([N+](=O)[O-])cc2)N=C1c1ccccc1	-6*	i	47*	i	i
Cc1ccnc(NS(=O)(=O)c2ccc(NC(=O)C3CCCCC3)cc2)n1	i	i	i	i	i
Cc1ccc(NC(=O)C(NC2CCCC2)c2ccccc2)cc1Cl (stereo unspecified)	i	i	i	i	i
CNCCCOc1cc(C)cc(C)c1C	i	i	153*	i	i
COc1ccc(CN(C)C(=O)c2ccc(NC(=O)CC3SC(N4CCCC4)=NC3=O)cc2)c(OC)c1 (stereo unspecified)	-6*	41*	i	i	i
COc1ccc(-c2noc(N3CCC(C(=O)NCCCN4CCCC(C)C4)CC3)n2)cc1 (stereo unspecified)	i	10*	i	i	i
CCCN(CCC)CCCNC(=O)C1CCN(S(=O)(=O)c2cccc3nsnc23)CC1	i	i	134*	i	i
CC(=O)Oc1c(C)c(OC(C)=O)c2c(c1C(C)=O)OC1CC(=O)C(C(C)=O)=C(O)C21C (stereo unspecified)	i	i	i	i	i
Cc1c(Cl)cccc1N=C(N)N=C(N)N	i	i	51*	i	i
CCC(c1nnnn1C(C)(C)C)N(Cc1ccco1)Cc1cc2cccc(C)c2[nH]c1=O (stereo unspecified)	i	i	i	i	i
O=C(c1ccccc1F)N1CCN(c2ccc([N+](=O)[O-])c3cccnc23)CC1	i	29*	i	i	i
O=c1cc(-c2ccccc2)oc2ccc(O)cc12	i	i	i	i	i
CN(C)CCCN(C(=O)c1ccc(C(=O)c2ccccc2)cc1)c1nc2ccc(F)cc2s1	i	i	121*	i	i
COc1ccc(C2/C(=C(/O)c3ccccc3)C(=O)C(=O)N2CCO)cc1 (stereo unspecified)	i	i	i	i	i
O=C(Cc1ccccc1)Nc1ccccc1Sc1ccccc1	-6*	i	i	i	i
CCOC(=O)c1c(NC(=O)c2cccs2)sc2c1CC(C)(C)OC2	i	i	i	i	i
Clc1ccccc1C1CC(c2ccccc2)=Nc2ccccc2N1 (stereo unspecified)	i	10*	i	i	i
CN(C)CCOC(=O)c1cccc(Br)c1	i	10*	44*	i	i
CC(Oc1ccc(C(=O)c2ccccc2)cc1)C(=O)Nc1ccc(S(N)(=O)=O)cc1 (stereo unspecified)	i	i	58*	i	i
COc1cc(C2NC(=S)NC(C)=C2C(=O)Nc2cc(C)cc(C)c2)ccc1O (stereo unspecified)	i	10*	i	i	i
CC1CCCCN1S(=O)(=O)c1ccc(C(=O)Nc2sccc2C(N)=O)cc1 (stereo unspecified)	i	11*	i	i	i
SMILES	TRPC4 inh	TRPC4 potent	TRPC4 agonist	TRPC6 inhibitor	TRPC6 act
CCOc1ccccc1CN1CCN(CCCn2cccn2)CC1CCO (stereo unspecified)	i	i	i	i	i
C=CCNCCCCOc1cccc(Br)c1	i	13*	i	i	i
Cc1ccsc1/C=C/C1=Cc2c(sc(NC(=O)CSc3n[nH]c(N)n3)c2C#N)C(C)(C)C1	i	90*	i	i	i
N#Cc1ccc(NC(=O)Nc2ccc(Cl)cc2)cc1	i	i	i	i	i
Cc1nonc1C(=O)N/N=C/c1ccc(O)cc1O	i	i	i	i	i
CN(C)C(CNC(=S)Nc1cccc(Cl)c1)c1ccccc1 (stereo unspecified)	i	i	220*	i	i
Cc1cc(Nc2ccc(Cl)cc2)nc(NCc2ccccc2)n1	i	i	i	i	i
COCCn1c(SCC(=O)N2CCOCC2)nc2ccccc2c1=O	i	i	i	i	i
CCOc1ccccc1OCCCOc1ccc([N+](=O)[O-])cc1Cl	i	i	i	i	i
COC(=O)c1sc(NC(=S)NC(=O)c2ccccc2C)nc1C	i	i	49*	i	i
CCOc1ccc(CN(C)CC(=O)NNC(=O)c2ccc(Cl)cc2)cc1OC	i	17*	i	i	i
Cn1c(=O)c2c(SCc3ccccn3)nc(CC(C)(C)C)nc2n(C)c1=O	i	i	i	i	i
Cc1ccc(C)c(C(=O)COC(=O)CN2C(=O)C3C4C=CC(C4)C3C2=O)c1 (stereo unspecified)	i	i	i	i	i
Cc1ccc(Cl)cc1N1CCN(Cc2nc3ccsc3c(=O)[nH]2)CC1	i	28*	i	i	i
Cn1c(-c2ccccc2)cnc1NCc1ccc(F)cc1	-7*	i	i	i	i
COc1ccc(NC(=O)CC2SC(N)=NC2=O)c([N+](=O)[O-])c1 (stereo unspecified)	i	i	i	i	i
O=C(Nc1cccnc1)C(Cc1ccccc1)n1cccc1 (stereo unspecified)	i	i	i	i	i
O=C(NCC(c1cccs1)N1CCOCC1)c1ccc(Cl)c([N+](=O)[O-])c1 (stereo unspecified)	i	i	90*	i	i
Cc1cc(NCCO)c2ccccc2n1	i	i	i	i	i
O=C(O)c1ccc(NC(=S)NC(=O)c2ccc(-c3ccccc3)cc2)cc1	-6*	i	i	i	i
CCc1ccc(-n2c(=O)c3c(C)c(C(=O)N(C)C)sc3n(CC(=O)NCC3CCCO3)c2=O)cc1 (stereo unspecified)	i	i	i	i	i
CCOC(=O)C1CCCN(CCC(C)c2ccccc2)C1 (stereo unspecified)	i	i	i	i	i
CCOc1ccc(/C=C/C2=Cc3c(sc(NC(=O)CSc4n[nH]c(N)n4)c3C#N)C(C)(C)C2)cc1	i	17*	i	i	i
OCC1(CCc2ccccc2)CCN(Cc2cc(Cl)ccc2O)CC1	-7*	i	i	i	i
COc1ccc(NC(=O)Nc2ccccc2C(N)=O)cc1OC	i	i	i	i	i

Compound activity from PubChem.
